Measurements from ChEMBL document CHEMBL1149161, “Design, synthesis, and biological evaluation of substituted 2-cyclohexyl-4-phenyl-1H-imidazoles: potent and selective neuropeptide Y Y5-receptor antagonists” (J Med Chem, 2004).

How the values were obtained:
[1] = Inhibition of […] binding to recombinant human chimeric NPY5/NPY1 receptor expressed in Sf9 cells
In short: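 Membranes from Sf9 cells expressing the human chimeric NPY5/NPY1 receptor, in 50 mM Tris-HCl pH 7.4 with 5 mM KCl, 120 mM NaCl, 2 mM CaCl2, 1 mM MgCl2 and 0.1% BSA. Membranes (5–50 µg) competed against 0.050 nM porcine [125I]PYY for 2 h at room temperature. Nonspecific binding was defined with 1 µM human NPY. Filtration and gamma counting followed; Ki came from a Hill fit; mean of n = 2-3 ± SEM.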

COS-7 = test: Percentage block at hERG Voltage-gated potassium channel (subunit Kv11.1) expressed in COS7 cells by electrophysiological whole cell assay (300 nM); format: cell-based; conditions: Homo sapiens
[2] = Maximum plasma concentration after oral dosing in rat; format: ADME, organism-based; design: route oral
In short: (§1)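 Sprague–Dawley rats received a single 20 mg/kg oral gavage dose in 20% vitamin E/water (n = 3). Blood was sampled from predose to 24 h. Heparinized plasma was precipitated with acetonitrile and analyzed by LC. Bioavailability was set against a 3 mg/kg iv dose (n = 2).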

[3] = Plasma clearance of the compound; format: ADME, organism-based
In short: (§2)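 Sprague–Dawley rats received a single 3 mg/kg iv catheter dose in 50% PEG/water (n = 2). Blood was sampled at predose and from 5 min to 24 h. Heparinized plasma was precipitated with acetonitrile and analyzed by LC.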

[4] = Volume of distribution at steady state; format: ADME, organism-based; conditions: in vivo; read-out: Vss; in short: as §2
[5] = Oral half life of the compound; format: ADME, organism-based; conditions: in vivo; in short: as §1
Rattus norvegicus = test: Oral bioavailability after peroral administration in rats; format: organism-based; in short: as §1

Structure (SMILES)	Ki [1]	other results
O=S(=O)(NC[C@H]1CC[C@H](c2nc(-c3cccc(C(F)(F)F)c3)c[nH]2)CC1)c1ccccc1	0.2 nM	inhibition (COS-7): 87%
CC(=O)CNC(=O)[C@H]1CC[C@H](c2nc(-c3cccc(Br)c3)c[nH]2)CC1	10 nM	
C[C@H](O)CNC(=O)[C@H]1CC[C@H](c2nc(-c3cccc(C(F)(F)F)c3)c[nH]2)CC1	31 nM	
FC(F)(F)c1cccc(-c2c[nH]c(C3CCCCC3)n2)c1	6 nM	
COCCNC(=O)[C@H]1CC[C@H](c2nc(-c3cccc(C(F)(F)F)c3)c[nH]2)CC1	99 nM	
O=C(NCCCO)[C@H]1CC[C@H](c2nc(-c3cccc(C(F)(F)F)c3)c[nH]2)CC1	185 nM	
CC(=O)NNC(=O)[C@H]1CC[C@H](c2nc(-c3cccc(C(F)(F)F)c3)c[nH]2)CC1	1.4 nM	
C[C@@H](O)CNC(=O)[C@H]1CC[C@H](c2nc(-c3cccc(C(F)(F)F)c3)c[nH]2)CC1	8 nM	
FC(F)(F)c1cccc(-c2c[nH]c(-c3ccccc3)n2)c1	2.5 nM	
O=C(NCCO)[C@H]1CC[C@H](c2nc(-c3cccc(C(F)(F)F)c3)c[nH]2)CC1	11 nM	
NCCNC(=O)[C@H]1CC[C@H](c2nc(-c3cccc(C(F)(F)F)c3)c[nH]2)CC1	915 nM	
CN(C[C@H]1CC[C@H](c2nc(-c3cccc(C(F)(F)F)c3)c[nH]2)CC1)S(=O)(=O)c1ccccc1	1.3 nM	inhibition (COS-7): 85%
CC(C)(CO)NC(=O)[C@H]1CC[C@H](c2nc(-c3cccc(C(F)(F)F)c3)c[nH]2)CC1	2.8 nM	Cmax [2]: 714 ng/mL; clearance [3]: 50 mL/min/kg; Vd [4]: 6 L/kg; half-life [5]: 13 h; bioavailability (Rattus norvegicus): 36%
O=C(NS(=O)(=O)c1ccccc1)[C@H]1CC[C@H](c2nc(-c3cccc(C(F)(F)F)c3)c[nH]2)CC1	31 nM	
